Assay results from ChEMBL document CHEMBL1933006, “Mechanistic analysis of muraymycin analogues: a guide to the design of MraY inhibitors” (J Med Chem, 2011).
In brackets after ≈: the same amount, converted by molar mass.

Columns and labels:
[1] = tested on: Staphylococcus aureus; experiment: Antibacterial activity against methicillin-resistant Staphylococcus aureus isolate SR3637 after 20 hrs by broth microdilution method; assay type: functional; conditions: isolate SR3637, 20 h
In short: (§1)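 NCCLS broth microdilution in cation-adjusted Mueller–Hinton broth. Serial 2-fold compound dilutions were inoculated with 5 × 10⁴ CFU per 0.1 mL and incubated at 35 °C for 20 h before scoring the MIC.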

[2] = tested on: Enterococcus faecalis; experiment: Antibacterial activity against Enterococcus faecalis ATCC 29212 after 20 hrs by broth microdilution method; assay type: functional; conditions: ATCC 29212, 20 h; in short: as §1
[3] = tested on: Enterococcus faecium; experiment: Antibacterial activity against vancomycin-resistant Enterococcus faecium SR7917 after 20 hrs by broth microdilution method; assay type: functional; conditions: SR7917, 20 h; in short: as §1
[4] = tested on: Enterococcus faecalis; experiment: Antibacterial activity against vancomycin-resistant Enterococcus faecalis SR7914 after 20 hrs by broth microdilution method; assay type: functional; conditions: SR7914, 20 h; in short: as §1
[5] = tested on: Staphylococcus aureus; experiment: Antibacterial activity against methicillin-sensitive […] Staphylococcus aureus ATCC 29213 after 20 hrs by broth microdilution method; assay type: functional; conditions: ATCC 29213, 20 h; in short: as §1
[6] = tested on: Enterococcus faecium; experiment: Antibacterial activity against Enterococcus faecium ATCC 19434 after 20 hrs by broth microdilution method; assay type: functional; conditions: ATCC 19434, 20 h; in short: as §1
[7] = target: T1, Phospho-N-acetylmuramoyl-pentapeptide-transferase (Bacillus subtilis (strain 168), UniProt Q03521); experiment: Noncompetitive inhibition of Bacillus subtilis MraY using […] as substrate after 30 mins by Lineweaver-Burk plot
T1 sequence (Q03521 whole entry): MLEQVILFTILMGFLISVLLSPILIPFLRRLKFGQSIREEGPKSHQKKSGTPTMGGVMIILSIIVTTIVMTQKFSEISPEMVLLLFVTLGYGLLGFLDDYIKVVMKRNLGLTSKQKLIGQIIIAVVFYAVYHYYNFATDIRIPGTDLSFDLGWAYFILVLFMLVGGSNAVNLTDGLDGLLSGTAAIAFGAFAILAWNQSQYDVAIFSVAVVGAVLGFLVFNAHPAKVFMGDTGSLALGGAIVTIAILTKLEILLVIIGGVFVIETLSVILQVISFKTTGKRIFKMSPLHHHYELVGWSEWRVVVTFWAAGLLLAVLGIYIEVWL

[8] = target: T1, Phospho-N-acetylmuramoyl-pentapeptide-transferase; experiment: Competitive inhibition of Bacillus subtilis MraY using UDP-MurNAc-pentapeptide as substrate after 30 mins by Lineweaver-Burk plot
In short: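 B. subtilis MraY was assayed at pH 7.5 (100 mM Tris-HCl, 40 mM MgCl₂, 250 mM NaCl, 8.4 mM N-lauroylsarcosine), started by enzyme and run 30 min at 37 °C. Initial rates were taken at 0.25–1.5 mM UDP-MurNAc-[¹⁴C]pentapeptide, fixed 1 mM C₅₅-P, and several inhibitor levels. Lipid I was separated by TLC and scanned. Ki came from Lineweaver–Burk plots assuming a ping-pong Bi Bi mechanism.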

[9] = target: T2, Undecaprenyl-phosphate alpha-N-acetylglucosaminyl 1-phosphate transferase (Thermotoga maritima (strain ATCC 43589 / MSB8 / DSM 3109 / JCM 10099), UniProt Q9X1N5); experiment: Inhibition of Thermotoga maritima WecA using radiolabeled UDP-[14C]GlcNAc as substrate after 30 mins
T2 sequence (Q9X1N5 whole entry): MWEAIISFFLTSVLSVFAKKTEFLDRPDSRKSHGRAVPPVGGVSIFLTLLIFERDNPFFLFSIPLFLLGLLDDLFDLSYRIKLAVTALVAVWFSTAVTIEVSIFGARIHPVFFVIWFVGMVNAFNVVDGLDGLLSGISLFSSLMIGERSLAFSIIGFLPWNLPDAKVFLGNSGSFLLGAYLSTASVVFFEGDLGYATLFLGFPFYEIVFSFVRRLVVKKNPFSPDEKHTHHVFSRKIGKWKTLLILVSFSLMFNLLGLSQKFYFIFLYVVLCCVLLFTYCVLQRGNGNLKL
In short: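 Purified Thermotoga maritima WecA was assayed at pH 8 (100 mM Tris-HCl, 10 mM MgCl₂, 1.1 mM C₅₅-P, 0.16 mM UDP-[¹⁴C]GlcNAc, 92.7 mM Triton X-100), final concentrations. The reaction was started by enzyme, run 30 min at 65 °C and stopped at 100 °C for 1 min. C₅₅-PP-GlcNAc was separated by TLC and scanned. IC50 was relative to a no-inhibitor control, mean of triplicates.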

CCCCCCCCCCCCCCC[C@H](NC(=O)[C@@H](N)CCCNC(=N)N)C(=O)NCCCN[C@H](C(=O)O)[C@H](O[C@@H]1O[C@H](CN)[C@@H](O)[C@H]1O)[C@H]1O[C@@H](n2ccc(=O)[nH]c2=O)[C@H](O)[C@@H]1O
MIC [1]: 4 µg/mL (≈ 4.31 µM) | MIC [2]: 4 µg/mL (≈ 4.31 µM) | MIC [3]: 4 µg/mL (≈ 4.31 µM) | MIC [4]: 4 µg/mL (≈ 4.31 µM) | MIC [5]: 4 µg/mL (≈ 4.31 µM)

CCCCCCOc1ccc(-c2ccc([C@@H](NC(=O)[C@@H](NC(=O)N[C@H](C(=O)O)C(C)C)[C@@H]3CCNC(=N)N3)C(=O)NCCCN[C@H](C(=O)O)[C@H](O[C@@H]3O[C@H](CN)[C@@H](O)[C@H]3O)[C@H]3O[C@@H](n4ccc(=O)[nH]c4=O)[C@H](O)[C@@H]3O)cc2)cc1
MIC [1]: 16 µg/mL (≈ 14.4 µM) | MIC [6]: 4 µg/mL (≈ 3.6 µM) | MIC [2]: 16 µg/mL (≈ 14.4 µM) | MIC [3]: 8 µg/mL (≈ 7.19 µM) | MIC [4]: 16 µg/mL (≈ 14.4 µM) | MIC [5]: 16 µg/mL (≈ 14.4 µM)

CN[C@H](CC(C)C)C(=O)N[C@H]1C(=O)N[C@@H](CC(N)=O)C(=O)N[C@H]2C(=O)N[C@H]3C(=O)N[C@H](C(=O)N[C@H](C(=O)O)c4cc(O)cc(O)c4-c4cc3ccc4O)[C@H](O)c3ccc(c(Cl)c3)Oc3cc2cc(c3O[C@@H]2O[C@H](CO)[C@@H](O)[C@H](O)[C@H]2O[C@H]2C[C@](C)(N)[C@H](O)[C@H](C)O2)Oc2ccc(cc2Cl)[C@H]1O [VANCOMYCIN]
MIC [2]: 1 µg/mL (≈ 0.69 µM) | MIC [3]: > 64 µg/mL | MIC [4]: > 64 µg/mL

CCCCCCCCCCCCCCC[C@H](NC(=O)[C@@H](NC(=O)OCc1ccccc1)[C@@H]1CCNC(=N)N1)C(=O)NCCCN[C@H](C(=O)O)[C@H](O[C@@H]1O[C@H](CN)[C@@H](O)[C@H]1O)[C@H]1O[C@@H](n2ccc(=O)[nH]c2=O)[C@H](O)[C@@H]1O
MIC [1]: 8 µg/mL (≈ 7.54 µM) | MIC [2]: 4 µg/mL (≈ 3.77 µM) | MIC [3]: 8 µg/mL (≈ 7.54 µM) | MIC [4]: 4 µg/mL (≈ 3.77 µM) | MIC [5]: 8 µg/mL (≈ 7.54 µM)

CCCCCCCCCCCCCCC[C@@H](NC(=O)[C@H](CCCNC(=N)N)NC(=O)N[C@H](C(=O)O)C(C)C)C(=O)NCCCN[C@H](C(=O)O)[C@H](O[C@@H]1O[C@H](CN)[C@@H](O)[C@H]1O)[C@H]1O[C@@H](n2ccc(=O)[nH]c2=O)[C@H](O)[C@@H]1O
MIC [1]: 4 µg/mL (≈ 3.73 µM) | MIC [2]: 4 µg/mL (≈ 3.73 µM) | MIC [3]: 2 µg/mL (≈ 1.87 µM) | MIC [4]: 4 µg/mL (≈ 3.73 µM) | MIC [5]: 4 µg/mL (≈ 3.73 µM)

CCCCCCCCCCCCCCC[C@@H](NC(=O)[C@@H](NC(=O)OCc1ccccc1)[C@@H]1CCNC(=N)N1)C(=O)NCCCN[C@H](C(=O)O)[C@H](O[C@@H]1O[C@H](CN)[C@@H](O)[C@H]1O)[C@H]1O[C@@H](n2ccc(=O)[nH]c2=O)[C@H](O)[C@@H]1O
MIC [1]: 8 µg/mL (≈ 7.54 µM) | MIC [2]: 4 µg/mL (≈ 3.77 µM) | MIC [3]: 4 µg/mL (≈ 3.77 µM) | MIC [4]: 4 µg/mL (≈ 3.77 µM) | MIC [5]: 8 µg/mL (≈ 7.54 µM)

CCCCCCCCCCCCCCC[C@H](NC(=O)[C@H](CCCNC(=N)N)NC(=O)N[C@H](C(=O)O)C(C)C)C(=O)NCCCN[C@H](C(=O)O)[C@H](O[C@@H]1O[C@H](CN)[C@@H](O)[C@H]1O)[C@H]1O[C@@H](n2ccc(=O)[nH]c2=O)[C@H](O)[C@@H]1O
MIC [1]: 2 µg/mL (≈ 1.87 µM) | MIC [2]: 2 µg/mL (≈ 1.87 µM) | MIC [3]: 1 µg/mL (≈ 0.933 µM) | MIC [4]: 2 µg/mL (≈ 1.87 µM) | MIC [5]: 2 µg/mL (≈ 1.87 µM)

CCCCCCCCCCCCCCC[C@@H](NC(=O)[C@@H](NC(=O)N[C@H](C(=O)O)C(C)C)[C@H]1CCNC(=N)N1)C(=O)NCCCN[C@H](C(=O)O)[C@H](O[C@@H]1O[C@H](CN)[C@@H](O)[C@H]1O)[C@H]1O[C@@H](n2ccc(=O)[nH]c2=O)[C@H](O)[C@@H]1O
MIC [1]: 2 µg/mL (≈ 1.87 µM) | MIC [2]: 2 µg/mL (≈ 1.87 µM) | MIC [3]: 4 µg/mL (≈ 3.74 µM) | MIC [4]: 4 µg/mL (≈ 3.74 µM) | MIC [5]: 4 µg/mL (≈ 3.74 µM)

CC(C)C[C@@H](NC(=O)[C@@H](NC(=O)N[C@H](C(=O)O)C(C)C)[C@@H]1CCN=C(N)N1)C(=O)NCCCN[C@H](C(=O)O)[C@H](O[C@@H]1O[C@H](CN)[C@@H](O)[C@H]1O)[C@H]1O[C@@H](n2ccc(=O)[nH]c2=O)[C@H](O)[C@@H]1O
Ki [7]: 0.049 µM | Ki [8]: 0.049 µM | IC50 [9]: 1560 µM
